Assay results from ChEMBL document CHEMBL1212869, “Anti-HIV and antiplasmodial activity of original flavonoid derivatives” (Bioorg Med Chem, 2010).

How the values were obtained:
[1] = Selectivity index, ratio of IC50 for human THP1 cells to IC50 for chloroquine-resistant Plasmodium falciparum W2; assay type: toxicity, cell-based, THP-1; settings: read-out: Selectivity Index
THP-1 = experiment: Cytotoxicity against human THP1 cells using propidium iodide staining after 72 hrs by flow cytometry; assay type: cell-based; settings: THP-1, 72 h
[2] = Selectivity index, ratio of CC50 for human MT4 cells to IC50 for HIV1 3B; assay type: functional
Outline: (§1)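 Selectivity index was calculated as the MT-4 CC50 from uninfected cells divided by the IC50 against HIV-1 IIIB or HIV-2 ROD. Both values came from the 4-day MTT cytopathic-effect assays.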

[3] = system: Human immunodeficiency virus 2; experiment: Antiviral activity against HIV2 ROD infected in human MT4 cells assessed as inhibition of virus-induced cytopathic effect after 4 days by MTT assay; assay type: functional, organism-based; settings: Human immunodeficiency virus 2, ISOLATE ROD, MT4, 96 h
[4] = Cytotoxicity against human MT4 cells after 4 days by MTT assay; assay type: cell-based
Outline: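 Uninfected MT-4 cells were run in parallel with the antiviral test under the same conditions: 10⁵ cells/mL, serial compound dilutions from DMSO stocks, 4 days at 37 °C. Viability was read by MTT. CC50 is the concentration that lowers viability of uninfected cells by 50%.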

Plasmodium falciparum = experiment: Antiplasmodial activity against chloroquine-resistant Plasmodium falciparum W2 infected in human A+ erythrocytes assessed as inhibition of parasite proliferation after 48 hrs; assay type: functional, organism-based; settings: W2, 48 h
Outline: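 W2 parasites were cultured in RPMI 1640 with 25 mM HEPES, 25 mM NaHCO3 and 10% A+ human serum at 2.5% hematocrit, at 37 °C under 10% O2/6% CO2/84% N2. After 48 h exposure without medium change, cells were stained with hydroethidine (0.05 mg/mL in PBS, 20 min, dark, 37 °C). Parasitaemia was read by flow cytometry. IC50 came from three independent experiments.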

[5] = system: Human immunodeficiency virus 1; experiment: Antiviral activity against HIV1 3B infected in human MT4 cells assessed as inhibition of virus-induced cytopathic effect after 4 days by MTT assay; assay type: functional, organism-based; settings: Human immunodeficiency virus 1, 3B, MT4, 96 h
[6] = Selectivity index, ratio of CC50 for human MT4 cells to IC50 for HIV2 ROD; assay type: functional; outline: as §1

| Structure (SMILES) | selectivity ratio [1] | IC50 (THP-1) [µM] | Selectivity Index [2] | IC50 [3] [µM] | CC50 at 96 h [4] [µM] | IC50 (Plasmodium falciparum) [µM] | IC50 [5] [µM] | Selectivity Index [6] |
| --- | --- | --- | --- | --- | --- | --- | --- | --- |
| COc1ccccc1-c1cc(=O)c2cc(N)ccc2o1 | 1.5 | 74 | 2.3 | 198 | 198 | 50 | 88 | – |
| COc1c(-c2ccc(C(F)(F)F)cc2)oc2ccc(N)cc2c1=O | – | – | – | 47.7 | 290 | 26 | 290 | 6.1 |
| COc1c(-c2cccc(C(F)(F)F)c2)oc2ccc(N)cc2c1=O | – | 33 | 1.5 | 57.6 | 73.1 | > 33 | 50.4 | 1.3 |
| Cc1cn([C@H]2C[C@H](N=[N+]=[N-])[C@@H](CO)O2)c(=O)[nH]c1=O [ZIDOVUDINE] | – | – | >17990 | – | 93.5 | – | 0.005 | – |
| Nc1ccc2oc(-c3cccc(F)c3)cc(=O)c2c1 | – | > 125 | 4.4 | 58.4 | 269 | > 50 | 61.1 | 4.6 |
| COc1ccc(-c2oc3ccc(N)cc3c(=O)c2OC)cc1 | – | 21 | – | 58.2 | 200 | > 21 | 200 | 3.4 |
| COc1c(-c2cccc(F)c2)oc2ccc(N)cc2c1=O | – | 34 | – | 60.7 | 112 | > 34 | 112 | 1.9 |
| COc1cccc(/C=C/C(=O)c2cc(NC(C)=O)ccc2O)c1 | 7.1 | 93.7 | – | 40 | 40 | 13.2 | 40 | – |
| COc1c(-c2ccc(F)cc2)oc2ccc(NC(C)=O)cc2c1=O | > 5.4 | > 125 | – | 317 | 317 | 23 | 317 | – |
| COc1ccc(/C=C/C(=O)c2cc(NC(C)=O)ccc2O)cc1 | 8.8 | 59.2 | – | 38.7 | 38.7 | 6.7 | 38.7 | – |
| Cc1ccnc2c1NC(=O)c1cccnc1N2C1CC1 [NEVIRAPINE] | – | – | – | 15 | – | – | 0.03 | 46 |
| CC(=O)Nc1ccc(O)c(C(=O)/C=C/c2ccc(C(F)(F)F)cc2)c1 | 1.3 | 15.5 | – | 21.1 | 21.1 | 11.6 | 21.1 | – |
| COc1c(-c2ccccc2F)oc2ccc(N)cc2c1=O | > 5.4 | > 125 | 5.2 | 234 | 234 | 23 | 44.7 | – |
| COc1c(-c2ccccc2)oc2ccc(NC(C)=O)cc2c1=O | > 6.9 | > 125 | – | 200 | 200 | 18 | 200 | – |
| CC(=O)Nc1ccc(O)c(C(=O)/C=C/c2ccccc2)c1 | 5.4 | 85.5 | – | 49.8 | 49.4 | 15.9 | 49.8 | – |
| COc1ccccc1-c1oc2ccc(NC(C)=O)cc2c(=O)c1O | > 2.5 | > 125 | – | 385 | 385 | 50 | 385 | – |
| COc1c(-c2ccccc2F)oc2ccc(NC(C)=O)cc2c1=O | > 8.3 | > 125 | – | 180 | 180 | 15 | 180 | – |
| COc1cccc(-c2oc3ccc(N)cc3c(=O)c2OC)c1 | 2.8 | 37 | – | 251 | 251 | 13 | 251 | – |
| O=c1[nH]cnc2c1ncn2[C@H]1CC[C@@H](CO)O1 [DIDANOSINE] | – | – | >98 | – | > 529 | – | – | >195 |
| COc1c(-c2cccc(F)c2)oc2ccc(NC(C)=O)cc2c1=O | > 2.6 | > 125 | – | 210 | 210 | 49 | 210 | – |
